ChEMBL document CHEMBL2331491, “Novel imidazophenoxazine-4-sulfonamides: their synthesis and evaluation as potential inhibitors of PDE4” (Bioorg Med Chem, 2013)

What follows are compounds tested against T1, 3',5'-cyclic-AMP phosphodiesterase 4B (Homo sapiens, UniProt Q07343) (assay: Inhibition of PDE4B1 (unknown origin) expressed in sf9 cells using cAMP as substrate preincubated at 30 uM for 15 mins before substrate addition measured after 1 hr by luminescence assay).
Outline: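 His-tagged PDE4B1 was expressed in baculovirus-infected Sf9 cells (lysed 48 h post infection) and purified on Ni-NTA. 10 ng of enzyme was preincubated 15 min with compound or DMSO vehicle, then given cAMP substrate for 1 h. The reaction was stopped and detection reagent added for 10 min in the dark before reading luminescence. % inhibition = (RLU vehicle − RLU inhibitor)/RLU vehicle × 100, at a single screening concentration.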

T1 sequence (Q07343 whole entry): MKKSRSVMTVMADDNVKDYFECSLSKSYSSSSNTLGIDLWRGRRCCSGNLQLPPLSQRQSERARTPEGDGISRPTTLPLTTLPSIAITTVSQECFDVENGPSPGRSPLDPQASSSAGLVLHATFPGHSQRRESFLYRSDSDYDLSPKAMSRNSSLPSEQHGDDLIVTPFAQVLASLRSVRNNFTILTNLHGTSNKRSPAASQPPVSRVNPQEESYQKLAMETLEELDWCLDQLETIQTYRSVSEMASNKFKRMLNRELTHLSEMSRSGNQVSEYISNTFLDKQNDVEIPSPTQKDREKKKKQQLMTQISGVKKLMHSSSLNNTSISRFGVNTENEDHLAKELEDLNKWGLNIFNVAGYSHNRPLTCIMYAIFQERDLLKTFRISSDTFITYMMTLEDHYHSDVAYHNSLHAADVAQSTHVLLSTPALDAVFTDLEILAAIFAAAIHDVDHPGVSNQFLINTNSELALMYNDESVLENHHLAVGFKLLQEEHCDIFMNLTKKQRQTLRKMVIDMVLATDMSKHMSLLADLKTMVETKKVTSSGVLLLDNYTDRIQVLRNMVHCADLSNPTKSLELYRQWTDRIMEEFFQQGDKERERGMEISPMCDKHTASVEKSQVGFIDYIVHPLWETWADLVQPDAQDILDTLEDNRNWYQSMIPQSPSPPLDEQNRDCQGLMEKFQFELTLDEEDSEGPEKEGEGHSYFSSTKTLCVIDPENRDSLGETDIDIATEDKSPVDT

inhibition	Structure (SMILES)
76.3%	NS(=O)(=O)c1cc2c3c(c1)nc(-c1ccccc1Cl)n3-c1ccccc1O2
82.4%	COc1cc(-c2nc3cc(S(N)(=O)=O)cc4c3n2-c2ccccc2O4)ccc1O
81%	NS(=O)(=O)c1cc2c3c(c1)nc(-c1ccccc1Br)n3-c1ccccc1O2
66.5%	COc1ccc(-c2nc3cc(S(N)(=O)=O)cc4c3n2-c2ccccc2O4)cc1
80.2%	NS(=O)(=O)c1cc2c3c(c1)nc(-c1c(Cl)cccc1Cl)n3-c1ccccc1O2
89.3%	NS(=O)(=O)c1cc2c3c(c1)nc(-c1ccccc1O)n3-c1ccccc1O2
87.6%	NS(=O)(=O)c1cc2c3c(c1)nc(-c1cccc(O)c1)n3-c1ccccc1O2
19.7%	CCN(CC)c1ccc(-c2nc3cc(S(N)(=O)=O)cc4c3n2-c2ccccc2O4)c(O)c1
66.8%	NS(=O)(=O)c1cc2c3c(c1)nc(-c1cccc([N+](=O)[O-])c1)n3-c1ccccc1O2
80.3%	NS(=O)(=O)c1cc2c3c(c1)nc(-c1ccc(Cl)cc1)n3-c1ccccc1O2
92.9%	NS(=O)(=O)c1cc2c3c(c1)nc(-c1cc(Br)ccc1F)n3-c1ccccc1O2
79.7%	NS(=O)(=O)c1cc2c3c(c1)nc(-c1ccccc1)n3-c1ccccc1O2
89.7%	NS(=O)(=O)c1cc2c3c(c1)nc(-c1cccc(Br)c1)n3-c1ccccc1O2
88.8%	NS(=O)(=O)c1cc2c3c(c1)nc(-c1ccc(O)cc1)n3-c1ccccc1O2

These compounds were tested against T1, 3',5'-cyclic-AMP phosphodiesterase 4B (assay: Inhibition of PDE4B1 (unknown origin) expressed in sf9 cells using cAMP as substrate preincubated for 15 mins before substrate addition measured after 1 hr by luminescence assay).
Outline: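 Ni-NTA-purified His-tagged PDE4B1 from baculovirus-infected Sf9 cells was used at 10 ng per reaction. Enzyme was preincubated 15 min with compound (9 concentrations) or DMSO, then cAMP for 1 h. After stop solution and 10 min detection reagent in the dark, luminescence was read. % inhibition was taken versus vehicle RLU. IC50 came from nonlinear regression of the dose-response curve and is given as mean ± SD.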

IC50	inhibition	Structure (SMILES)
3310 nM	Dose-dependent effect	NS(=O)(=O)c1cc2c3c(c1)nc(-c1ccccc1O)n3-c1ccccc1O2
530 nM	Dose-dependent effect	NS(=O)(=O)c1cc2c3c(c1)nc(-c1cc(Br)ccc1F)n3-c1ccccc1O2
1230 nM	Dose-dependent effect	NS(=O)(=O)c1cc2c3c(c1)nc(-c1cccc(Br)c1)n3-c1ccccc1O2
